Laboratory results published in ChEMBL document CHEMBL4689842, “EUbOPEN Chemogenomics Library wave 1” (2021).

Tested on: Fibroblast
Test: Multiplex assay against human fibroblast
Format: toxicity, cell-based
How it was run: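 Live cells carried four stains from seeding: Hoechst33342, BioTracker Green Microtubule Cytoskeleton Dye, MitoTracker Red and Annexin V Alexa Fluor 680. They were imaged on a CQ1 microscope at 37°C and 5% CO2 after compound addition. Using CellPathfinder machine-learning gating, cells were split into Hoechst high-intensity objects or normal cells, normal cells into healthy, pyknosed or fragmented nuclei, and pyknosed cells into mitotic or apoptotic; tubulin, mitochondrial-mass and membrane-permeability phenotypes are per cents of healthy-nucleus cells.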

[1] = 12 h, 1 µM, compound concentration 1 uM, replicate 1
[2] = 12 h, 1 µM, compound concentration 1 uM, replicate 2
[3] = 12 h, 10 µM, compound concentration 10 uM, replicate 1
[4] = 12 h, 10 µM, compound concentration 10 uM, replicate 2
[5] = 24 h, 1 µM, compound concentration 1 uM, replicate 1
[6] = 24 h, 1 µM, compound concentration 1 uM, replicate 2
[7] = 24 h, 10 µM, compound concentration 10 uM, replicate 1
[8] = 24 h, 10 µM, compound concentration 10 uM, replicate 2
[9] = 48 h, 1 µM, compound concentration 1 uM, replicate 1
[10] = 48 h, 1 µM, compound concentration 1 uM, replicate 2
[11] = 48 h, 10 µM, compound concentration 10 uM, replicate 1
[12] = 48 h, 10 µM, compound concentration 10 uM, replicate 2

O=C(O)c1ccc2cc(-c3ccc(O)c(C45CC6CC(CC(C6)C4)C5)c3)ccc2c1 [O-DEMETHYLATED ADAPALENE]
Population Apoptotic (%) [1]: 57% | Population Fragmented Nuclei (%) [1]: 36% | Population Healthy Nuclei (%) [1]: 20% | Population Hoechst High Intensity Objects (%) [1]: 18% | Population Membrane Permeable-Phenotype (%) [1]: 31% | Population Mitochondria Different-Phenotype (%) [1]: 21% | Population Mitotic Cells (%) [1]: 42% | Population Normal (%) [1]: 81% | Population Pyknosed Nuclei (%) [1]: 43% | Population Tubulin-Different-Phenotype (%) [1]: 60% | Total Cell Count [1]: 249 | Population Apoptotic (%) [2]: 100% | Population Fragmented Nuclei (%) [2]: 8% | Population Healthy Nuclei (%) [2]: 87% | Population Hoechst High Intensity Objects (%) [2]: 9% | Population Membrane Permeable-Phenotype (%) [2]: 6% | Population Mitochondria Different-Phenotype (%) [2]: 16% | Population Mitotic Cells (%) [2]: 0% | Population Normal (%) [2]: 90% | Population Pyknosed Nuclei (%) [2]: 3% | Population Tubulin-Different-Phenotype (%) [2]: 16% | Total Cell Count [2]: 62 | Population Apoptotic (%) [3]: 72% | Population Fragmented Nuclei (%) [3]: 32% | Population Healthy Nuclei (%) [3]: 37% | Population Hoechst High Intensity Objects (%) [3]: 16% | Population Membrane Permeable-Phenotype (%) [3]: 44% | Population Mitochondria Different-Phenotype (%) [3]: 0% | Population Mitotic Cells (%) [3]: 27% | Population Normal (%) [3]: 83% | Population Pyknosed Nuclei (%) [3]: 30% | Population Tubulin-Different-Phenotype (%) [3]: 33% | Total Cell Count [3]: 115 | Population Apoptotic (%) [4]: 100% | Population Fragmented Nuclei (%) [4]: 11% | Population Healthy Nuclei (%) [4]: 87% | Population Hoechst High Intensity Objects (%) [4]: 2% | Population Membrane Permeable-Phenotype (%) [4]: 1% | Population Mitochondria Different-Phenotype (%) [4]: 16% | Population Mitotic Cells (%) [4]: 0% | Population Normal (%) [4]: 97% | Population Pyknosed Nuclei (%) [4]: 1% | Population Tubulin-Different-Phenotype (%) [4]: 25% | Total Cell Count [4]: 83 | Population Apoptotic (%) [5]: 53% | Population Fragmented Nuclei (%) [5]: 35% | Population Healthy Nuclei (%) [5]: 20% | Population Hoechst High Intensity Objects (%) [5]: 23% | Population Membrane Permeable-Phenotype (%) [5]: 29% | Population Mitochondria Different-Phenotype (%) [5]: 18% | Population Mitotic Cells (%) [5]: 46% | Population Normal (%) [5]: 76% | Population Pyknosed Nuclei (%) [5]: 43% | Population Tubulin-Different-Phenotype (%) [5]: 45% | Total Cell Count [5]: 236 | Population Apoptotic (%) [6]: 100% | Population Fragmented Nuclei (%) [6]: 7% | Population Healthy Nuclei (%) [6]: 89% | Population Hoechst High Intensity Objects (%) [6]: 6% | Population Membrane Permeable-Phenotype (%) [6]: 6% | Population Mitochondria Different-Phenotype (%) [6]: 30% | Population Mitotic Cells (%) [6]: 0% | Population Normal (%) [6]: 93% | Population Pyknosed Nuclei (%) [6]: 3% | Population Tubulin-Different-Phenotype (%) [6]: 18% | Total Cell Count [6]: 60 | Population Apoptotic (%) [7]: 57% | Population Fragmented Nuclei (%) [7]: 28% | Population Healthy Nuclei (%) [7]: 42% | Population Hoechst High Intensity Objects (%) [7]: 21% | Population Membrane Permeable-Phenotype (%) [7]: 55% | Population Mitochondria Different-Phenotype (%) [7]: 0% | Population Mitotic Cells (%) [7]: 42% | Population Normal (%) [7]: 78% | Population Pyknosed Nuclei (%) [7]: 29% | Population Tubulin-Different-Phenotype (%) [7]: 44% | Total Cell Count [7]: 113 | Population Apoptotic (%) [8]: 0% | Population Fragmented Nuclei (%) [8]: 14% | Population Healthy Nuclei (%) [8]: 81% | Population Hoechst High Intensity Objects (%) [8]: 7% | Population Membrane Permeable-Phenotype (%) [8]: 7% | Population Mitochondria Different-Phenotype (%) [8]: 26% | Population Mitotic Cells (%) [8]: 100% | Population Normal (%) [8]: 92% | Population Pyknosed Nuclei (%) [8]: 3% | Population Tubulin-Different-Phenotype (%) [8]: 28% | Total Cell Count [8]: 83 | Population Apoptotic (%) [9]: 78% | Population Fragmented Nuclei (%) [9]: 61% | Population Healthy Nuclei (%) [9]: 26% | Population Hoechst High Intensity Objects (%) [9]: 43% | Population Membrane Permeable-Phenotype (%) [9]: 2% | Population Mitochondria Different-Phenotype (%) [9]: 15% | Population Mitotic Cells (%) [9]: 21% | Population Normal (%) [9]: 56% | Population Pyknosed Nuclei (%) [9]: 12% | Population Tubulin-Different-Phenotype (%) [9]: 5% | Total Cell Count [9]: 267 | Population Apoptotic (%) [10]: 71% | Population Fragmented Nuclei (%) [10]: 18% | Population Healthy Nuclei (%) [10]: 71% | Population Hoechst High Intensity Objects (%) [10]: 14% | Population Membrane Permeable-Phenotype (%) [10]: 11% | Population Mitochondria Different-Phenotype (%) [10]: 1% | Population Mitotic Cells (%) [10]: 28% | Population Normal (%) [10]: 85% | Population Pyknosed Nuclei (%) [10]: 9% | Population Tubulin-Different-Phenotype (%) [10]: 28% | Total Cell Count [10]: 87 | Population Apoptotic (%) [11]: 85% | Population Fragmented Nuclei (%) [11]: 52% | Population Healthy Nuclei (%) [11]: 40% | Population Hoechst High Intensity Objects (%) [11]: 20% | Population Membrane Permeable-Phenotype (%) [11]: 35% | Population Mitochondria Different-Phenotype (%) [11]: 0% | Population Mitotic Cells (%) [11]: 14% | Population Normal (%) [11]: 79% | Population Pyknosed Nuclei (%) [11]: 7% | Population Tubulin-Different-Phenotype (%) [11]: 35% | Total Cell Count [11]: 116 | Population Apoptotic (%) [12]: 66% | Population Fragmented Nuclei (%) [12]: 37% | Population Healthy Nuclei (%) [12]: 58% | Population Hoechst High Intensity Objects (%) [12]: 14% | Population Membrane Permeable-Phenotype (%) [12]: 24% | Population Mitochondria Different-Phenotype (%) [12]: 4% | Population Mitotic Cells (%) [12]: 33% | Population Normal (%) [12]: 85% | Population Pyknosed Nuclei (%) [12]: 3% | Population Tubulin-Different-Phenotype (%) [12]: 46% | Total Cell Count [12]: 99
